In ChEMBL document CHEMBL2150936, “Anticancer activity of small amphipathic β²,²-amino acid derivatives” (Eur J Med Chem, 2012):
Calls of active or inactive are those of the source. The calls are words filed in the database; no cut-off is given here.

Experiments:
[1] = test system: Ramos; assay: Selectivity index, ratio of EC50 for human MRC5 cells to IC50 for human Ramos cells; type: functional
In short: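 Ramos cells were seeded at 4 × 10^5 cells/ml in serum-free RPMI-1640, and compounds in RPMI-1640 were added at once. MRC-5 fibroblasts were seeded at 1 × 10^5 cells/ml in MEM with 10% FBS, grown overnight, and the medium was then replaced with compound. Both were incubated 4 h at 37 °C, 5% CO2, then given MTT for 2 h. Formazan was dissolved in acidic isopropanol and read at 590 nm. Survival was expressed relative to the untreated medium control. SI = MRC-5 EC50 / Ramos IC50.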

[2] = test system: ACHN; assay: Cytotoxicity against human ACHN cells after 4 hrs by MTT assay; type: functional, cell-based
[3] = test system: SK-MEL-5; assay: Cytotoxicity against human SK-MEL-5 cells after 4 hrs by MTT assay; type: functional, cell-based; conditions: SK-MEL-5, 4 h
[4] = test system: SR; assay: Cytotoxicity against human SR cells after 4 hrs by MTT assay; type: functional, cell-based
[5] = test system: M14; assay: Cytotoxicity against human M14 cells after 4 hrs by MTT assay; type: functional, cell-based; conditions: M14, 4 h
[6] = test system: HOP-92; assay: Cytotoxicity against human HOP92 cells after 4 hrs by MTT assay; type: functional, cell-based; conditions: HOP-92, 4 h
[7] = test system: Ramos; assay: Selectivity index, ratio of EC50 for human RBC to IC50 for human Ramos cells; type: functional
In short: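 Ramos IC50 came from a 4 h MTT assay: cells at 4 × 10^5 cells/ml in serum-free RPMI-1640, compounds added at once, 37 °C, 2 h MTT, read at 590 nm. RBC EC50 came from hemoglobin release at 405 nm: 1% v/v washed human erythrocytes in PBS, 1 h at 37 °C, Triton X-100 reference. SI = RBC EC50 / Ramos IC50.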

[8] = test system: SW-620; assay: Cytotoxicity against human SW620 cells after 4 hrs by MTT assay; type: functional, cell-based; conditions: SW-620, 4 h
[9] = test system: SF-295; assay: Cytotoxicity against human SF295 cells after 4 hrs by MTT assay; type: functional, cell-based; conditions: SF-295, 4 h
[10] = test system: HCT-116; assay: Cytotoxicity against human HCT116 cells after 4 hrs by MTT assay; type: functional, cell-based; conditions: HCT-116, 4 h
[11] = test system: CCRF-CEM; assay: Cytotoxicity against human CCRF-CEM cells after 4 hrs by MTT assay; type: functional, cell-based
[12] = test system: OVCAR-8; assay: Cytotoxicity against human OVCAR8 cells after 4 hrs by MTT assay; type: functional, cell-based; conditions: OVCAR-8, 4 h
[13] = test system: Ramos; assay: Cytotoxicity against human Ramos cells after 4 hrs by MTT assay; type: functional, cell-based
In short: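 Ramos Burkitt's lymphoma cells, kept in suspension in RPMI 1640 with 10% FBS, were seeded at 4 × 10^5 cells/ml in serum-free RPMI 1640. Compounds in RPMI-1640 were added immediately, then 4 h at 37 °C, 5% CO2. MTT was added for a further 2 h, formazan dissolved in acidic isopropanol (0.04 N HCl), and A590 read. Survival was calculated against untreated medium control; 1% Triton X-100 served as positive control.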

[14] = test system: MDA-MB-435; assay: Cytotoxicity against human MDA-MB-435 cells after 4 hrs by MTT assay; type: functional, cell-based; conditions: MDA-MB-435, 4 h
[15] = test system: SK-MEL-28; assay: Cytotoxicity against human SK-MEL-28 cells after 4 hrs by MTT assay; type: functional, cell-based; conditions: SK-MEL-28, 4 h
[16] = test system: Ramos; assay: Induction of apoptosis in human Ramos cells assessed as disruption of mitochondrial potential after 1 hr by TMRE based flow cytometry; type: functional, cell-based
[17] = test system: Hs-578T; assay: Cytotoxicity against human Hs578T cells after 4 hrs by MTT assay; type: functional, cell-based
[18] = test system: KM12; assay: Cytotoxicity against human KM12 cells after 4 hrs by MTT assay; type: functional, cell-based; conditions: KM12, 4 h
[19] = test system: A549; assay: Cytotoxicity against human A549 cells after 4 hrs by MTT assay; type: functional, cell-based; conditions: A549, 4 h
[20] = test system: OVCAR-5; assay: Cytotoxicity against human OVCAR5 cells after 4 hrs by MTT assay; type: functional, cell-based; conditions: OVCAR-5, 4 h
[21] = test system: SNB-75; assay: Cytotoxicity against human SNB75 cells after 4 hrs by MTT assay; type: functional, cell-based; conditions: SNB-75, 4 h
[22] = test system: HCT-15; assay: Cytotoxicity against human HCT15 cells after 4 hrs by MTT assay; type: functional, cell-based; conditions: HCT-15, 4 h
[23] = test system: MCF7; assay: Cytotoxicity against human MCF7 cells after 4 hrs by MTT assay; type: functional, cell-based; conditions: MCF7, 4 h
[24] = Cytotoxicity against human […] cells after 4 hrs by MTT assay; type: functional, cell-based
[25] = test system: UACC-62; assay: Cytotoxicity against human UACC62 cells after 4 hrs by MTT assay; type: functional, cell-based; conditions: UACC-62, 4 h
[26] = test system: HOP-62; assay: Cytotoxicity against human HOP62 cells after 4 hrs by MTT assay; type: functional, cell-based; conditions: HOP-62, 4 h
[27] = test system: OVCAR-4; assay: Cytotoxicity against human OVCAR4 cells after 4 hrs by MTT assay; type: functional, cell-based; conditions: OVCAR-4, 4 h
[28] = test system: SF-268; assay: Cytotoxicity against human SF268 cells after 4 hrs by MTT assay; type: functional, cell-based; conditions: SF-268, 4 h
[29] = test system: SF-539; assay: Cytotoxicity against human SF539 cells after 4 hrs by MTT assay; type: functional, cell-based; conditions: SF-539, 4 h
[30] = test system: COLO 205; assay: Cytotoxicity against human COLO205 cells after 4 hrs by MTT assay; type: functional, cell-based; conditions: COLO 205, 4 h
[31] = read-out: LC50 (the source's name)

In the case of NCCNC(=O)C(CN)(Cc1ccc2ccccc2c1)Cc1ccc2ccccc2c1, the “Selectivity Index” value [1] is reported as 5.4, the IC50 [2] is reported as 2.75 µM and the TGI [2] is reported as 2.88 µM. The CC50 [2, 31] was 5.5 µM, the IC50 [3] was 2.82 µM and the TGI [3] was 3.02 µM. It also gave a CC50 [3, 31] of 5.62 µM, an IC50 [4] of 0.35 µM and a TGI [4] of 0.62 µM. It also gave an IC50 [5] of 3.16 µM, a TGI [5] of 3.24 µM and a CC50 [5, 31] of 6.03 µM. For the same compound, the IC50 [6] was 3.72 µM, the TGI [6] was 3.47 µM and the CC50 [6, 31] was 7.24 µM. The “Selectivity Index” value [7] was 112, the IC50 [8] was 0.35 µM and the TGI [8] was 0.83 µM. The CC50 [8, 31] was 3.39 µM, the IC50 [9] was 2.51 µM and the TGI [9] was 2.69 µM. The CC50 [9, 31] was 5.75 µM, the IC50 [10] was 0.65 µM and the TGI [10] was 1.74 µM. The CC50 [10, 31] was 4.37 µM, the IC50 [11] was 2.24 µM and the TGI [11] was 3.39 µM. It also gave a CC50 [11, 31] of 9.12 µM, an IC50 [12] of 3.39 µM and a TGI [12] of 3.72 µM. For the same compound, the CC50 [12, 31] was 7.24 µM, the IC50 [13] was 4.1 µM and the IC50 [14] was 1.02 µM. It also gave a TGI [14] of 2 µM, a CC50 [14, 31] of 5.62 µM and an IC50 [15] of 3.47 µM. For the same compound, the TGI [15] was 3.47 µM, the CC50 [15, 31] was 5.89 µM and the Activity [16] was “Active”. It also gave an IC50 [17] of 3.63 µM, a TGI [17] of 3.47 µM and a CC50 [17, 31] of 7.94 µM. The IC50 [18] was 0.74 µM, the TGI [18] was 1.7 µM and the CC50 [18, 31] was 4.57 µM. The IC50 [19] was 2.51 µM, the TGI [19] was 2.88 µM and the CC50 [19, 31] was 5.75 µM. The IC50 [20] was 2.95 µM, the TGI [20] was 3.02 µM and the CC50 [20, 31] was 5.75 µM. It also gave an IC50 [21] of 2.75 µM, a TGI [21] of 2.69 µM and a CC50 [21, 31] of 5.25 µM. It also gave an IC50 [22] of 0.79 µM, a TGI [22] of 1.91 µM and a CC50 [22, 31] of 5.01 µM. For the same compound, the IC50 [23] was 1.35 µM, the TGI [23] was 2.24 µM and the CC50 [23, 31] was 5.5 µM. The IC50 [24] was 3.63 µM, the TGI [24] was 4.57 µM and the IC50 [25] was 3.31 µM. It also gave a TGI [25] of 3.31 µM, a CC50 [25, 31] of 5.75 µM and an IC50 [26] of 2.82 µM. The TGI [26] was 2.88 µM, the CC50 [26, 31] was 5.62 µM and the IC50 [27] was 2.82 µM. It also gave a TGI [27] of 2.82 µM, a CC50 [27, 31] of 5.37 µM and an IC50 [28] of 2.82 µM. The TGI [28] was 3.02 µM, the CC50 [28, 31] was 6.03 µM and the IC50 [29] was 2.69 µM. It also gave a TGI [29] of 2.88 µM, a CC50 [29, 31] of 5.62 µM and an IC50 [30] of 0.34 µM. For the same compound, the TGI [30] was 0.35 µM and the CC50 [30, 31] was 0.69 µM.
